In ChEMBL document CHEMBL1153921, “Design, synthesis, and biological evaluation of novel 1-(1H-1,2,4-triazole-1-yl)-2-(2,4-difluorophenyl)-3-substituted benzylamino-2-propanols” (2009):
Converted amounts (≈) assume the structure as drawn.

What was measured:
Assay type in all cases: functional
Nannizzia gypsea = test: Antimicrobial activity against Microsporum gypseum by micro-broth dilution method
How it was run: (§1)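 Clinical isolates. Tested by broth microdilution in 96-well plates following NCCLS M27-A2. MIC80, the minimum concentration inhibiting growth by 80%, was recorded. Marketed reference antifungals were included as positive controls.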

Pichia kudriavzevii = test: Antimicrobial activity against Candida krusei by micro-broth dilution method; how it was run: as §1
Candida parapsilosis = test: Antimicrobial activity against Candida parapsilosis by micro-broth dilution method; settings: Lodderomyces parapsilosis; how it was run: as §1
Cryptococcus neoformans = test: Antimicrobial activity against Cryptococcus neoformans by micro-broth dilution method
How it was run: (§2)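 ATCC standard strains. Broth microdilution in 96-well plates following NCCLS M27-A2 (reference broth dilution method for yeasts). Endpoint is MIC80, the lowest concentration giving 80% growth inhibition. Marketed reference antifungals ran alongside as positive controls.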

Aspergillus fumigatus = test: Antimicrobial activity against Aspergillus fumigatus by micro-broth dilution method; how it was run: as §1
Candida albicans = test: Antimicrobial activity against Candida albicans by micro-broth dilution method; how it was run: as §2
Trichophyton rubrum = test: Antimicrobial activity against Trichophyton rubrum by micro-broth dilution method; how it was run: as §1
Candida tropicalis = test: Antimicrobial activity against Candida tropicalis by micro-broth dilution method; how it was run: as §1

Structure (SMILES)	MIC80 (Nannizzia gypsea) [µg/mL]	MIC80 (Pichia kudriavzevii) [µg/mL]	MIC80 (Candida parapsilosis) [µg/mL]	MIC80 (Cryptococcus neoformans) [µg/mL]	MIC80 (Aspergillus fumigatus) [µg/mL]	MIC80 (Candida albicans) [µg/mL]	MIC80 (Trichophyton rubrum) [µg/mL]	MIC80 (Candida tropicalis) [µg/mL]
CCCCN(Cc1cccc(F)c1)CC(O)(Cn1cncn1)c1ccc(F)cc1F (stereo not drawn)	0.0625 (≈ 0.149 µM)	1 (≈ 2.39 µM)	0.25 (≈ 0.597 µM)	0.25 (≈ 0.597 µM)	> 64	0.0156 (≈ 0.0373 µM)	1 (≈ 2.39 µM)	0.25 (≈ 0.597 µM)
CCCCN(Cc1ccc(F)cc1)CC(O)(Cn1cncn1)c1ccc(F)cc1F (stereo not drawn)	0.0156 (≈ 0.0373 µM)	1 (≈ 2.39 µM)	0.0625 (≈ 0.149 µM)	0.25 (≈ 0.597 µM)	> 64	0.25 (≈ 0.597 µM)	1 (≈ 2.39 µM)	0.25 (≈ 0.597 µM)
CC(C)N(Cc1ccc(Cl)cc1Cl)CC(O)(Cn1cncn1)c1ccc(F)cc1F (stereo not drawn)	1 (≈ 2.2 µM)	1 (≈ 2.2 µM)	1 (≈ 2.2 µM)	16 (≈ 35.1 µM)	> 64	0.25 (≈ 0.549 µM)	0.25 (≈ 0.549 µM)	1 (≈ 2.2 µM)
CCCCN(Cc1ccc(CC)cc1)CC(O)(Cn1cncn1)c1ccc(F)cc1F (stereo not drawn)	1 (≈ 2.33 µM)	1 (≈ 2.33 µM)	4 (≈ 9.33 µM)	0.25 (≈ 0.583 µM)	> 64	0.0039 (≈ 0.0091 µM)	4 (≈ 9.33 µM)	1 (≈ 2.33 µM)
CCCCN(Cc1ccccc1)CC(O)(Cn1cncn1)c1ccc(F)cc1F (stereo not drawn)	0.0156 (≈ 0.039 µM)	0.25 (≈ 0.624 µM)	0.0625 (≈ 0.156 µM)	0.0625 (≈ 0.156 µM)	> 64	0.0625 (≈ 0.156 µM)	0.25 (≈ 0.624 µM)	0.0625 (≈ 0.156 µM)
CCCCN(Cc1ccccc1F)CC(O)(Cn1cncn1)c1ccc(F)cc1F (stereo not drawn)	0.25 (≈ 0.597 µM)	0.25 (≈ 0.597 µM)	0.25 (≈ 0.597 µM)	0.25 (≈ 0.597 µM)	16 (≈ 38.2 µM)	0.0625 (≈ 0.149 µM)	1 (≈ 2.39 µM)	0.25 (≈ 0.597 µM)
CCCCN(Cc1ccccc1Cl)CC(O)(Cn1cncn1)c1ccc(F)cc1F (stereo not drawn)	0.25 (≈ 0.575 µM)	1 (≈ 2.3 µM)	0.25 (≈ 0.575 µM)	0.25 (≈ 0.575 µM)	> 64	1 (≈ 2.3 µM)	1 (≈ 2.3 µM)	0.25 (≈ 0.575 µM)
CCCCN(Cc1ccc(Br)cc1)CC(O)(Cn1cncn1)c1ccc(F)cc1F (stereo not drawn)	1 (≈ 2.09 µM)	1 (≈ 2.09 µM)	0.25 (≈ 0.522 µM)	0.25 (≈ 0.522 µM)	> 64	4 (≈ 8.34 µM)	0.25 (≈ 0.522 µM)	1 (≈ 2.09 µM)
CCCCN(Cc1ccc(C)cc1)CC(O)(Cn1cncn1)c1ccc(F)cc1F (stereo not drawn)	0.25 (≈ 0.603 µM)	1 (≈ 2.41 µM)	1 (≈ 2.41 µM)	0.25 (≈ 0.603 µM)	> 64	4 (≈ 9.65 µM)	1 (≈ 2.41 µM)	1 (≈ 2.41 µM)
CCCCN(Cc1ccc(Cl)cc1)CC(O)(Cn1cncn1)c1ccc(F)cc1F (stereo not drawn)	1 (≈ 2.3 µM)	1 (≈ 2.3 µM)	1 (≈ 2.3 µM)	1 (≈ 2.3 µM)	> 64	1 (≈ 2.3 µM)	1 (≈ 2.3 µM)	1 (≈ 2.3 µM)
CCCCN(Cc1ccccc1Br)CC(O)(Cn1cncn1)c1ccc(F)cc1F (stereo not drawn)	0.25 (≈ 0.522 µM)	1 (≈ 2.09 µM)	0.25 (≈ 0.522 µM)	0.25 (≈ 0.522 µM)	> 64	1 (≈ 2.09 µM)	1 (≈ 2.09 µM)	0.25 (≈ 0.522 µM)
CCCCN(Cc1ccc(Cl)cc1Cl)CC(O)(Cn1cncn1)c1ccc(F)cc1F (stereo not drawn)	0.25 (≈ 0.533 µM)	16 (≈ 34.1 µM)	4 (≈ 8.52 µM)	1 (≈ 2.13 µM)	> 64	0.0039 (≈ 0.00831 µM)	16 (≈ 34.1 µM)	1 (≈ 2.13 µM)
CCCCN(Cc1cccc(Cl)c1)CC(O)(Cn1cncn1)c1ccc(F)cc1F (stereo not drawn)	0.25 (≈ 0.575 µM)	1 (≈ 2.3 µM)	0.25 (≈ 0.575 µM)	0.25 (≈ 0.575 µM)	> 64	1 (≈ 2.3 µM)	1 (≈ 2.3 µM)	1 (≈ 2.3 µM)
CCCCN(Cc1ccccc1C)CC(O)(Cn1cncn1)c1ccc(F)cc1F (stereo not drawn)	0.0156 (≈ 0.0376 µM)	1 (≈ 2.41 µM)	0.25 (≈ 0.603 µM)	0.25 (≈ 0.603 µM)	> 64	1 (≈ 2.41 µM)	1 (≈ 2.41 µM)	0.25 (≈ 0.603 µM)
CCCCN(Cc1ccc([N+](=O)[O-])cc1)CC(O)(Cn1cncn1)c1ccc(F)cc1F (stereo not drawn)	0.0625 (≈ 0.14 µM)	1 (≈ 2.24 µM)	0.25 (≈ 0.561 µM)	0.0625 (≈ 0.14 µM)	> 64	0.0156 (≈ 0.035 µM)	0.25 (≈ 0.561 µM)	0.0625 (≈ 0.14 µM)
C[C@@H]1[C@H](O)[C@@H](C)/C=C/C=C/C=C/C=C/C=C/C=C/C=C/[C@H](O[C@@H]2O[C@H](C)[C@@H](O)[C@H](N)[C@@H]2O)C[C@@H]2O[C@](O)(C[C@@H](O)C[C@@H](O)[C@H](O)CC[C@@H](O)C[C@@H](O)CC(=O)O[C@H]1C)C[C@H](O)[C@H]2C(=O)O [AMPHOTERICIN B]	2 (≈ 2.16 µM)	2 (≈ 2.16 µM)	2 (≈ 2.16 µM)	2 (≈ 2.16 µM)	64 (≈ 69.3 µM)	2 (≈ 2.16 µM)	2 (≈ 2.16 µM)	2 (≈ 2.16 µM)
OC(Cn1cncn1)(Cn1cncn1)c1ccc(F)cc1F [FLUCONAZOLE]	0.25 (≈ 0.816 µM)	4 (≈ 13.1 µM)	1 (≈ 3.27 µM)	1 (≈ 3.27 µM)	> 64	0.5 (≈ 1.63 µM)	4 (≈ 13.1 µM)	1 (≈ 3.27 µM)
CCC(C)n1ncn(-c2ccc(N3CCN(c4ccc(OCC5COC(Cn6cncn6)(c6ccc(Cl)cc6Cl)O5)cc4)CC3)cc2)c1=O (stereo not drawn) [ITRACONAZOLE]	0.0625 (≈ 0.0886 µM)	0.5 (≈ 0.709 µM)	0.125 (≈ 0.177 µM)	0.125 (≈ 0.177 µM)	0.5 (≈ 0.709 µM)	0.0625 (≈ 0.0886 µM)	0.125 (≈ 0.177 µM)	0.125 (≈ 0.177 µM)
CC(=O)N1CCN(c2ccc(OCC3COC(Cn4ccnc4)(c4ccc(Cl)cc4Cl)O3)cc2)CC1 (stereo not drawn) [KETOCONAZOLE]	0.0156 (≈ 0.0294 µM)	0.25 (≈ 0.47 µM)	0.0625 (≈ 0.118 µM)	0.0625 (≈ 0.118 µM)	1 (≈ 1.88 µM)	0.0156 (≈ 0.0294 µM)	0.0625 (≈ 0.118 µM)	0.0625 (≈ 0.118 µM)
CN(C/C=C/C#CC(C)(C)C)Cc1cccc2ccccc12 [TERBINAFINE]	4 (≈ 13.7 µM)	16 (≈ 54.9 µM)	0.25 (≈ 0.858 µM)	1 (≈ 3.43 µM)	0.0625 (≈ 0.214 µM)	4 (≈ 13.7 µM)	0.0625 (≈ 0.214 µM)	0.0625 (≈ 0.214 µM)
C[C@@H](c1ncncc1F)[C@](O)(Cn1cncn1)c1ccc(F)cc1F [VORICONAZOLE]	0.0039 (≈ 0.0112 µM)	0.0625 (≈ 0.179 µM)	0.0039 (≈ 0.0112 µM)	0.0156 (≈ 0.0447 µM)	0.25 (≈ 0.716 µM)	0.0156 (≈ 0.0447 µM)	0.0625 (≈ 0.179 µM)	0.0039 (≈ 0.0112 µM)
